IC50 data for 52 compounds are collected here from ChEMBL document CHEMBL1125414, “A novel class of calcium-entry blockers: the 1[[4-(aminoalkoxy)phenyl]sulfonyl]indolizines” (J Med Chem, 1992).

SMILES strings stand for the structures.

The nature of test [1]: Displacement of [3H]nitrendipine binding to L-type calcium channel of Guinea pig cerebral cortex membranes. In kind it is tissue-based, Cavia porcellus. A general note: Displacement assays read how much labelled ligand stays bound in the presence of the test substance.
The species entered for another test is Rattus norvegicus. In words: Molar concentration required to block [Ca2+] induced contraction of K+ depolarized rat aorta by 50%. In kind it is functional. An outline of the steps:
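Spiral strips of thoracic aorta from male Wistar rats in modified Krebs solution, 95% O2/5% CO2, 37 °C, depolarized preparation. pD2 taken as negative log molar antagonist concentration reducing maximal contraction by 50%.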

For orientation: IC50 means the point on the concentration scale where inhibition reaches its midpoint. As for `COc1ccc(CCNCCCOc2ccc(S(=O)(=O)c3c(C(C)C)cn4ccccc34)cc2)cc1OC`, the IC50 in test [1] turned out to be 1.8 nM; in the test filed under Rattus norvegicus, 5.05 nM.

On to `COc1cc(CCN(C)CCCOc2ccc(S(=O)(=O)c3c(C(C)C)cn4ccccc34)cc2)cc(OC)c1`, for which the IC50 is 0.19 nM in test [1] and 2.12 nM in the test listed under Rattus norvegicus.

As to `COc1cc(CCN(C)CCCOc2ccc(S(=O)(=O)c3c(C(C)C)cn4ccccc34)cc2)cc(OC)c1OC`, the IC50 in test [1] stood at 0.6 nM; in the test listed under Rattus norvegicus, 2.24 nM.

As to `CCCN(CCC)CCCOc1ccc(S(=O)(=O)c2c(C)cn3ccccc23)cc1`, the IC50 in test [1] was 648 nM; in the test filed under Rattus norvegicus, 957 nM.

`COc1ccc(CCN(C)CCCOc2ccc(S(=O)(=O)c3c(C(C)C)cn4ccccc34)cc2)cc1`: the half-maximal inhibitory concentration (IC50) turned out to be 8.7 nM in test [1] and 22.6 nM in the test filed under Rattus norvegicus.

With `CC(C)c1cn2ccccc2c1S(=O)(=O)c1ccc(OCCCNCCc2ccccc2)cc1`, the results for the IC50 (in test [1]; in the test listed under Rattus norvegicus) were 4 nM and 81.5 nM, respectively.

For `CCCCN(CCCC)CCCOc1ccc(S(=O)(=O)c2c(C(C)C)cn3ccccc23)cc1`, the IC50 was 2.1 nM in test [1] and 21.6 nM in the test filed under Rattus norvegicus.

In the case of `CCCCN(CCCC)CCCCCOc1ccc(S(=O)(=O)c2c(CC)cn3ccccc23)cc1`, the IC50 in test [1] is 20 nM; in the test listed under Rattus norvegicus it was 97.4 nM.

For `CCCCCN(CCCCC)CCCOc1ccc(S(=O)(=O)c2c(C(C)C)cn3ccccc23)cc1`, the results for the IC50 (in test [1]; in the test listed under Rattus norvegicus) were 0.89 nM and 89.6 nM, respectively.

With `CCCCN(CCCC)CCCOc1ccc(S(=O)(=O)c2c(C3CCCCC3)cn3ccccc23)cc1`, the results for the IC50 (in test [1]; in the test filed under Rattus norvegicus) were 113 nM and 4070 nM, respectively.

Consider `CCCCN(CCCC)CCOc1ccc(S(=O)(=O)c2c(CC)cn3ccccc23)cc1`, for which the values for the half-maximal inhibitory concentration (IC50) (in test [1]; in the test listed under Rattus norvegicus) were 33 nM and 72.2 nM, respectively.

Consider `CC(C)c1cn2ccccc2c1S(=O)(=O)c1ccc(OCCCN(C)C)cc1`, for which the IC50 was found to be 201 nM in test [1] and 390 nM in the test listed under Rattus norvegicus.

In the case of `CC(C)(C)NCCCOc1ccc(S(=O)(=O)c2c(C(C)(C)C)cn3ccccc23)cc1`, the IC50 in test [1] worked out at 90 nM; in the test listed under Rattus norvegicus, 443 nM.

Take `COc1ccc(CCN(C)CCCCOc2ccc(S(=O)(=O)c3c(C(C)C)cn4ccccc34)cc2)cc1OC`: the IC50 was 2.3 nM in test [1] and 21.6 nM in the test listed under Rattus norvegicus.

For `COc1ccc(CN(C)CCCOc2ccc(S(=O)(=O)c3c(C(C)C)cn4ccccc34)cc2)cc1OC`, the 50% inhibitory concentration (IC50) in test [1] stood at 0.62 nM; in the test listed under Rattus norvegicus it was 3.18 nM.

Take `CC(C)(C)NCCCOc1ccc(S(=O)(=O)c2c(C3CC3)cn3ccccc23)cc1`: the IC50 turned out to be 43 nM in test [1] and 66.5 nM in the test filed under Rattus norvegicus.

As to `CCCCCN(CCCCC)CCCOc1ccc(S(=O)(=O)c2c(CC)cn3ccccc23)cc1`, the IC50 was 6.3 nM in test [1] and 62.4 nM in the test listed under Rattus norvegicus.

In the case of `CC(C)c1cn2ccccc2c1S(=O)(=O)c1ccc(OCCCN2CCC(c3ccccc3)CC2)cc1`, the results for the IC50 (in test [1]; in the test listed under Rattus norvegicus) were 6.6 nM and 80.9 nM, respectively.

In the case of `CC(C)c1cn2ccccc2c1S(=O)(=O)c1ccc(OCCCN2CCN(c3ccccc3)CC2)cc1`, the IC50 in test [1] amounted to 14 nM; in the test listed under Rattus norvegicus, 205 nM.

In the case of `CCCCCCCCN(CCCCCCCC)CCCOc1ccc(S(=O)(=O)c2c(C(C)C)cn3ccccc23)cc1`, the IC50 is 6.5 nM in test [1] and 30100 nM in the test listed under Rattus norvegicus.

In the test listed under Rattus norvegicus, `CCc1cn2ccccc2c1S(=O)(=O)c1ccc(OCCCN(C)CCc2ccc(OC)c(OC)c2)cc1` registered an IC50 of 13.4 nM.

In the test filed under Rattus norvegicus, `CCCN(CCC)CCCOc1ccc(S(=O)(=O)c2c(C(C)C)cn3ccccc23)cc1` returned an IC50 of 102 nM.

In the case of `CCN(CC)CCCOc1ccc(S(=O)(=O)c2c(C(C)C)cn3ccccc23)cc1`, the IC50 in test [1] came to 51 nM; in the test filed under Rattus norvegicus, 228 nM.

As for `CCCCN(CCCC)CCCOc1ccc(S(=O)(=O)c2c(C3CC3)cn3ccccc23)cc1`, the IC50 in test [1] turned out to be 2.5 nM; in the test filed under Rattus norvegicus, 10.9 nM.

Consider `CCc1cn2ccccc2c1S(=O)(=O)c1ccc(OCCCNC(C)(C)C)cc1`, for which the 50% inhibitory concentration (IC50) in test [1] is 130 nM; in the test listed under Rattus norvegicus, 413 nM.

Consider `CCCCN(CCCC)CCCOc1ccc(S(=O)(=O)c2c(C)cn3ccccc23)cc1`, for which the figures for the IC50 (in test [1]; in the test filed under Rattus norvegicus) were 69 nM and 162 nM, respectively.

In the case of `CCCCc1cn2ccccc2c1S(=O)(=O)c1ccc(OCCCN(CCC)CCC)cc1`, the IC50 in test [1] turned out to be 129 nM; in the test filed under Rattus norvegicus it was 570 nM.

Turning to `CCCCN(CCCOc1ccc(S(=O)(=O)c2c(C(C)C)cn3ccccc23)cc1)CCc1ccc(OC)c(OC)c1`, the IC50 came out at 0.84 nM in test [1] and 18.7 nM in the test listed under Rattus norvegicus.

As for `COc1ccc(NCCCOc2ccc(S(=O)(=O)c3c(C(C)C)cn4ccccc34)cc2)cc1OC`, the IC50 in test [1] was found to be 383 nM; in the test listed under Rattus norvegicus, 396 nM.

For the compound `CCCCN(CCCC)CCCCOc1ccc(S(=O)(=O)c2c(C(C)C)cn3ccccc23)cc1`, the figures for the IC50 (in test [1]; in the test listed under Rattus norvegicus) were 1.3 nM and 20.2 nM, respectively.

Take `CCCCN(CCCC)CCCOc1ccc(S(=O)(=O)c2c(CCC)cn3ccccc23)cc1`: the results for the IC50 (in test [1]; in the test filed under Rattus norvegicus) were 14 nM and 54.3 nM, respectively.

`COc1ccc(CNCCCOc2ccc(S(=O)(=O)c3c(C(C)C)cn4ccccc34)cc2)cc1OC`: the IC50 in test [1] worked out at 1.2 nM; in the test filed under Rattus norvegicus, 13 nM.

As for `CCN(CC)CCCOc1ccc(S(=O)(=O)c2c(C)cn3ccccc23)cc1`, it took 3390 nM to reach half-maximal inhibition in the test listed under Rattus norvegicus (IC50).

With `COc1ccc(CCN(C)CCCOc2ccc(S(=O)(=O)c3c(C4CC4)cn4ccccc34)cc2)cc1OC`, the half-maximal inhibitory concentration (IC50) in test [1] was 0.74 nM; in the test filed under Rattus norvegicus it was 3.9 nM.

On to `CCCCN(CCCC)CCCOc1ccc(S(=O)(=O)c2c(CC)cn3ccccc23)cc1`, for which the 50% inhibitory concentration (IC50) is 14 nM in test [1] and 31.3 nM in the test listed under Rattus norvegicus.

On to `COc1cccc(CCN(C)CCCOc2ccc(S(=O)(=O)c3c(C(C)C)cn4ccccc34)cc2)c1`, for which the IC50 amounted to 2.6 nM in test [1] and 7.86 nM in the test filed under Rattus norvegicus.

In the case of `CCc1cn2ccccc2c1S(=O)(=O)c1ccc(OCCCNCCc2ccc(OC)c(OC)c2)cc1`, the concentration for half-maximal inhibition (IC50) was found to be 4.6 nM in test [1] and 11 nM in the test listed under Rattus norvegicus.

Take `CC(C)c1cn2ccccc2c1S(=O)(=O)c1ccc(OCCCNC(C)(C)C)cc1`: the IC50 stood at 17.2 nM in test [1] and 41.8 nM in the test filed under Rattus norvegicus.

`CCCCc1cn2ccccc2c1S(=O)(=O)c1ccc(OCCCN(CCCC)CCCC)cc1`: the IC50 is 22 nM in test [1] and 284 nM in the test filed under Rattus norvegicus.

For the compound `CC(C)c1cn2ccccc2c1S(=O)(=O)c1ccc(OCCCNCc2ccccc2)cc1`, the IC50 in test [1] was determined as 4.5 nM; in the test listed under Rattus norvegicus, 22.8 nM.

In the case of `CCCCN(CCCC)CCCCOc1ccc(S(=O)(=O)c2c(CC)cn3ccccc23)cc1`, the IC50 in test [1] was determined as 4.6 nM; in the test listed under Rattus norvegicus, 33.3 nM.

On to `COc1ccc(CN(C)CCCCOc2ccc(S(=O)(=O)c3c(C(C)C)cn4ccccc34)cc2)cc1OC`, for which the results for the half-maximal inhibitory concentration (IC50) (in test [1]; in the test filed under Rattus norvegicus) were 4.5 nM and 14.6 nM, respectively.

Regarding `COc1cc(CCNCCCOc2ccc(S(=O)(=O)c3c(C(C)C)cn4ccccc34)cc2)cc(OC)c1`, the figures for the IC50 (in test [1]; in the test filed under Rattus norvegicus) were 0.53 nM and 2.32 nM, respectively.

In the case of `CCc1cn2ccccc2c1S(=O)(=O)c1ccc(OCCCN2CCCCC2)cc1`, the IC50 was determined as 274 nM in test [1] and 357 nM in the test filed under Rattus norvegicus.

Take `COc1ccc(CN(C)CCCOc2ccc(S(=O)(=O)c3c(C4CC4)cn4ccccc34)cc2)cc1OC`: the IC50 in test [1] was determined as 1.9 nM; in the test filed under Rattus norvegicus, 4.7 nM.

As for `CCCCN(CCCC)CCCOc1ccc(S(=O)(=O)c2c(-c3ccccc3)cn3ccccc23)cc1`, the concentration for half-maximal inhibition (IC50) in test [1] came to 156 nM; in the test listed under Rattus norvegicus it was 1620 nM.

As for `CCCCN(CCCC)CCCOc1ccc(S(=O)(=O)c2c(C(C)(C)C)cn3ccccc23)cc1`, the results for the IC50 (in test [1]; in the test listed under Rattus norvegicus) were 9.6 nM and 51.9 nM, respectively.

On to `CCCN(CCC)CCCOc1ccc(S(=O)(=O)c2c(CC)cn3ccccc23)cc1`, for which the IC50 in test [1] was determined as 181 nM; in the test filed under Rattus norvegicus, 150 nM.

With `COc1ccc(CCN(C)CCCC(C#N)(c2ccc(OC)c(OC)c2)C(C)C)cc1OC` (stereo unspecified), the IC50 was 38 nM in test [1] and 47.1 nM in the test filed under Rattus norvegicus.

On to `COc1ccc([C@@H]2Sc3ccccc3N(CCN(C)C)C(=O)[C@@H]2OC(C)=O)cc1` [DILTIAZEM], for which the IC50 in test [1] was determined as 59 nM; in the test listed under Rattus norvegicus, 303 nM.

With `COc1ccc(CCN(C)CCCOc2ccc(S(=O)(=O)c3c(C(C)C)cn4ccccc34)cc2)cc1OC` [FANTOFARONE], the IC50 is 0.61 nM in test [1] and 5.6 nM in the test filed under Rattus norvegicus.

In the case of `COC(=O)C1=C(C)NC(C)=C(C(=O)OC)C1c1ccccc1[N+](=O)[O-]` [NIFEDIPINE], the IC50 in test [1] was determined as 2.5 nM; in the test filed under Rattus norvegicus, 1.16 nM.
